Screens deposited in PubChem by Johns Hopkins Ion Channel Center.
KCNK9 inh – human KCNK9 channel inhibition; B-score at 10 µM; actives 1.2% (n = 310,000); HEK293 KCNK9, FluxOR thallium flux fluorescence; hits give low values; AID 488922;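 active = ratio B-score over 3 SD below the library mean, with starting fluorescence within 5 SD of its mean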;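 note: negative B-score means less thallium flux so channel inhibition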
Kir21 block – inhibitors of mouse Kir2.1 inward-rectifier potassium channel. actives 0.85% (n = 310,000). HEK293-Kir2.1, FluxOR thallium flux fluorescence; hits give low values. P35561. B-score at 10 µM;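 active = fluorescence ratio B-score at or below minus 3 SD of library scores, with starting-brightness B-score within 2 SD, cut at about -4.2 in these data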;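 note: channel flux triggered by added potassium and thallium sulfate stimulus; B-score of peak minus minimum fluorescence over baseline after thallium stimulus; more negative B-score means stronger Kir2.1 block with less thallium influx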
Target sequence (P35561 whole entry, looked up): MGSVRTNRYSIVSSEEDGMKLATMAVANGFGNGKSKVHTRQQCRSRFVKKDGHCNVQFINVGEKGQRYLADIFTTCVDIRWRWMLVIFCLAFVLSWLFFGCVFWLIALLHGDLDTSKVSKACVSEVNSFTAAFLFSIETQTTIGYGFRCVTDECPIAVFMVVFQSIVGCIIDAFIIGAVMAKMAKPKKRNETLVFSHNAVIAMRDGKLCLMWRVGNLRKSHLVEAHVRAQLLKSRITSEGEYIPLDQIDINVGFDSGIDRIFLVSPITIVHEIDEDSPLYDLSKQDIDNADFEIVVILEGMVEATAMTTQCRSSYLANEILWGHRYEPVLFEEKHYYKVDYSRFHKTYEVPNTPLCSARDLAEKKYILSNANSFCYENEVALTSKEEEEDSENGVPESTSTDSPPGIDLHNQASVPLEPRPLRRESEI
hERG protect – compounds protecting human hERG from proarrhythmic drug block. CHO-hERG, FluxOR thallium flux, dofetilide IC70 present. Q12809. actives 0.51% (n = 310,000). activation (rescue from dofetilide block), less the hit threshold, % at 10 µM;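 active = activation above the mean of controls blocked by dofetilide plus 5 SD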;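 note: thallium influx through hERG after potassium depolarization seen as dye fluorescence rise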
KCNK3 inh – human KCNK3 channel inhibition, primary screen. AID 602410. O14649. actives 0.84% (n = 340,000). CHO-KCNK3 thallium flux, FluxOR fluorescence; hits give low values. B-score at 10 µM;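 active = B-score under library mean minus 4 SD, starting fluorescence ratio at most library mean plus 5 SD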;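 note: more negative B-score means stronger inhibition of thallium flux through KCNK3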
KCNQ1 inh – human KCNQ1 channel inhibition; P51787; CHO-K1 KCNQ1, FluxOR thallium flux fluorescence; hits give high values; B-score at 10 µM; actives 1.3% (n = 310,000);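 active = compounds whose thallium flux B-score, printed positive for inhibition, exceeds three library SD while starting fluorescence stays within three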;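 note: channel opened by potassium depolarization with thallium stimulus after 20 min compound exposure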
KCNQ1 act – potentiates or activates the human KCNQ1 potassium channel; P51787; CHO-K1 KCNQ1, thallium flux FluxOR fluorescence; hits give high values; B-score at 10 µM; actives 0.35% (n = 310,000); AID 2648;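 active = fluorescence ratio B-score, a plate-corrected score, at least three library SD, with initial intensity B-score within 5 SD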
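Assay system: stable KCNQ1 CHO-K1 line; medium: assay buffer, equal DMSO in all wells; timing: 90 min dye loading and 20 min compound exposure, both at room temperature; technique: kinetic FluxOR thallium fluorescence, 10-s 1-Hz baseline, 110-s post-stimulus read; read-out basis: B score of baseline-normalized fluorescence ratio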
KCNQ1 inh valid – human KCNQ1 channel inhibition, validation assay. actives 93% (n = 1,600). inhibition, % at 10 µM. shares compounds with KCNQ1 inh. AID 588353. KCNQ1 cell line, FluxOR thallium flux fluorescence;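 active = primary screen active, with duplicate mean exceeding buffer control mean plus 3 SD of buffer wells, cut at about 28% in these data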
CHO Tl flux – counter-screen for KCNQ1 inhibitors: effect in parental CHO cells; parental CHO-K1, FluxOR thallium flux fluorescence ratio; hits give low values; zero means no signal rise above baseline; AID 588366; shares compounds with KCNQ1 inh; fluorescence ratio (Tl flux) at 10 µM; actives 21% (n = 1,600);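 active = mean of duplicate thallium-flux fluorescence ratios in parental host cells more than 5 SD below the buffer control mean, cut at about 0.38 in these data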;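 note: ratio is peak minus minimum fluorescence divided by baseline fluorescence; actives read low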
KCNQ1 ephys val – confirmation of human KCNQ1 potassium channel inhibitors by electrophysiology; actives 20% (n = 490); shares compounds with KCNQ1 inh; AID 624120; KCNQ1-CHO cells, automated patch clamp current; calls only at 10 µM;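 active = KCNQ1 current drop exceeding 3 SD of negative control wells, seen in both duplicate runs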;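 note: steady state current during a 2 s step from -80 to +40 mV; negative values mean current inhibition and positive values mean potentiation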
KCNQ2 inh – KCNQ1 inhibitor that also blocks rat KCNQ2 channel. shares compounds with KCNQ1 inh. inhibition, % at 10 µM. AID 651746. KCNQ2 cells, FluxOR thallium flux fluorescence. actives 71% (n = 1,600);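 active = mean percent inhibition of the KCNQ2 thallium signal more than 5 SD above the buffer-only control wells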;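 note: KCNQ2 expressed in CHO cells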
KCNQ1-KCNE1 inh – selectivity of KCNQ1 inhibitors: inhibition of human KCNQ1/KCNE1 channel; shares compounds with KCNQ1 inh; KCNQ1/KCNE1 cells, FluxOR thallium flux fluorescence; inhibition, % at 10 µM; actives 77% (n = 1,600);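 active = mean percent inhibition of duplicate wells above the buffer-only control mean plus 3 SD of those controls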
A number is an active result; i = inactive; nt = no result shown; + = active, no number. Most compounds without a hit are left out; they make up all but 3.8% or so of the library.

SMILES | KCNK9 inh | Kir21 block | hERG protect | KCNK3 inh | KCNQ1 inh | KCNQ1 act | KCNQ1 inh valid | CHO Tl flux | KCNQ2 inh | KCNQ1-KCNE1 inh | others
CC(C)(C)c1ccc(NC(=O)COc2ccc(-n3ccnc3)cc2)cc1 | i | i | i | i | 7 | i | 130.0 | i | 74.3% | 40.5%
COCCNC(=S)N(CCc1c(C)[nH]c2ccc(OC)cc12)Cc1cccnc1 | i | i | i | i | i | i | nt | nt | nt | nt
COc1ccc(OC)c(NC(=O)Nc2c(O)ccc3ccccc23)c1 | i | i | i | i | 12 | i | i | i | i | 48.0%
S=C(NCC1CCCCC1)Nc1cccnc1 | i | i | i | i | i | i | nt | nt | nt | nt
CCCOC1CCCN(C(=O)CCc2nnc(-c3ccc4c(c3)OCO4)o2)C1 (centres undefined) | i | i | i | i | i | i | nt | nt | nt | nt
CC(NC(=S)Nc1ccc(OC(F)F)c(Cl)c1)C(C)(C)C (centres undefined) | i | i | i | i | 8 | i | 60 | i | i | 36%
CCOC(=O)Cc1nn[nH]n1 | i | i | i | i | 7 | i | i | i | i | 37%
CC(NC(=S)NC1CCCCC1)c1ccc(C(C)(C)C)cc1 (centres undefined) | i | i | i | i | 8 | i | 104.5 | i | i | 77.0% | KCNQ1 ephys val=i
CCn1c(SCC(=O)NC2CCCCC2)nnc1-c1ccccc1F | i | i | i | i | i | i | nt | nt | nt | nt
Cc1ccc(C(=O)NCC(C)NC(=O)c2ccc(C)c([N+](=O)[O-])c2)cc1[N+](=O)[O-] (centres undefined) | i | i | i | i | i | i | nt | nt | nt | nt
O=C(NC1CCCCC1)C(c1ccco1)N(Cc1ccco1)C(=O)c1ccco1 (centres undefined) | i | i | i | i | 7 | i | 96.0 | i | 70.3% | 112.5% | KCNQ1 ephys val=+
CCC(O)C1CCN(C(=O)c2cc(COc3ccc4ncccc4c3)on2)CC1 (centres undefined) | i | i | i | i | 8 | i | 58 | i | 100% | i
CC(C)Oc1ccc(CNC(=S)Nc2ccccc2)cc1Cl | i | i | i | i | 7 | i | 50 | i | 59% | 75%
Cc1ccc(NC(=O)Nc2ccon2)cc1Cl | i | i | i | i | i | i | nt | nt | nt | nt
O=S(=O)(NCCC1=CCCCC1)c1ccc(OC(F)(F)F)cc1 | i | i | i | i | 6 | i | 56 | i | 68% | 58%
Cc1cc(Cl)ccc1OC(C)C(=O)Nc1ccc(C(=O)Nc2ccccc2C(=O)O)cc1 (centres undefined) | i | i | i | i | 9 | i | 94 | i | i | 80% | KCNQ1 ephys val=i
CCOc1ccc(C(C)NC(=S)NCc2ccc(F)cc2)cc1 (centres undefined) | i | i | i | i | i | i | nt | nt | nt | nt
CCc1ccccc1NC(=O)CNC(=O)c1cc(C2CC2)nn1-c1ccccc1 | nt | nt | nt | i | nt | nt | nt | nt | nt | nt
N=C1SC(c2ccccc2)C(=O)N1c1ncc(Cc2ccccc2Cl)s1 (centres undefined) | i | i | i | i | i | i | nt | nt | nt | nt
COc1ccccc1Nc1nccc(N(C)C)c1C#N | i | i | i | i | i | i | nt | nt | nt | nt
CC1CCCN(S(=O)(=O)c2cc3c4c(c2)C(C)C(=O)N4CCC3)C1 (centres undefined) | i | i | i | i | i | i | nt | nt | nt | nt
O=C(CSc1nc2ccccc2c(=O)n1-c1ccccc1)N1CCc2ccccc21 | i | i | i | i | i | i | nt | nt | nt | nt
Cc1nc2ccccc2n1Cc1ccccc1 | i | i | i | i | i | i | nt | nt | nt | nt
